Bioassay records: PubChem BioAssay, Johns Hopkins Ion Channel Center
KCNK9 block: inhibitors of human KCNK9 two-pore domain potassium channel; AID 488922; B-score at 10 µM; HEK293 KCNK9, FluxOR thallium flux fluorescence; active compounds read low; Q9NPC2; hit rate 1.2% among 310,000;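 active means ratio B-score over 3 SD below the library mean, with starting fluorescence within 5 SD of its mean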;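 further: negative B-score means less thallium flux so channel inhibition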
Target sequence (Q9NPC2 whole entry, looked up, the tested form may be a part): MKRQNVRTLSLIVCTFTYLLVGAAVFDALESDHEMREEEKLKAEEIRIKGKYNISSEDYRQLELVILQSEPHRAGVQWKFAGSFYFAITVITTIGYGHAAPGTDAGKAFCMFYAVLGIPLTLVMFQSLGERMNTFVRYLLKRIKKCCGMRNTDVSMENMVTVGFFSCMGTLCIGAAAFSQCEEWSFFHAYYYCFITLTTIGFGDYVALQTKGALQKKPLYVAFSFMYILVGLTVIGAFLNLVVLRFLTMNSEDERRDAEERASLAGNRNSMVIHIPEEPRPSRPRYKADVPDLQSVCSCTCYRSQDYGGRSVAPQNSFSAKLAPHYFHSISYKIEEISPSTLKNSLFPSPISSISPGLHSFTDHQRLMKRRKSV
KCNK3 inh: human KCNK3 channel inhibition, primary screen. O14649. CHO-KCNK3 thallium flux, FluxOR fluorescence; active compounds read low. B-score at 10 µM. hit rate 0.84% among 340,000;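 active means B-score under library mean minus 4 SD, starting fluorescence ratio at most library mean plus 5 SD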;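 further: more negative B-score means stronger inhibition of thallium flux through KCNK3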
KCNQ1 inh: human KCNQ1 channel inhibition. P51787. CHO-K1 KCNQ1, FluxOR thallium flux fluorescence; active compounds read high. hit rate 1.3% among 310,000. B-score at 10 µM;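 active means compounds whose thallium flux B-score, printed positive for inhibition, exceeds three library SD while starting fluorescence stays within three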;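 further: channel opened by potassium depolarization with thallium stimulus after 20 min compound exposure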
KCNQ1 act: potentiates or activates the human KCNQ1 potassium channel | P51787 | CHO-K1 KCNQ1, thallium flux FluxOR fluorescence; active compounds read high | B-score at 10 µM | hit rate 0.35% among 310,000;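 active means fluorescence ratio B-score, a plate-corrected score, at least three library SD, with initial intensity B-score within 5 SD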
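System: Stable KCNQ1 CHO-K1 line | Incubation: 90 min dye loading and 20 min compound exposure, both at room temperature | Measure: Ratio B score | Medium: Assay buffer for compound exposure, DMSO matched across wells | Compound dosing: Single-concentration screen | Probe or stimulus: K+/Tl+ depolarizing stimulus | Measured by: Kinetic FluxOR fluorescence, 10 s baseline plus 110 s post-stimulus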
Kir21 inh: inhibitors of mouse Kir2.1 inward-rectifier potassium channel. HEK293-Kir2.1, FluxOR thallium flux fluorescence; active compounds read low. B-score at 10 µM. hit rate 0.85% among 310,000. AID 1672;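 active means fluorescence ratio B-score at or below minus 3 SD of library scores, with starting-brightness B-score within 2 SD, cut at about -4.2 in these data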;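 further: channel flux triggered by added potassium and thallium sulfate stimulus; B-score of peak minus minimum fluorescence over baseline after thallium stimulus; more negative B-score means stronger Kir2.1 block with less thallium influx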
hERG rescue: compounds protecting human hERG from proarrhythmic drug block. Q12809. CHO-hERG, FluxOR thallium flux, dofetilide IC70 present. activation (rescue from dofetilide block), less the hit threshold, % at 10 µM. hit rate 0.51% among 310,000. AID 1511;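 active means activation above the mean of controls blocked by dofetilide plus 5 SD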;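 further: thallium influx through hERG after potassium depolarization seen as dye fluorescence rise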
KCNK9 inh conf: human KCNK9 inhibitor confirmation | HEK293 KCNK9 cells, FluxOR thallium flux fluorescence | shares compounds with KCNK9 block | AID 492992 | inhibition, % at 10 µM | hit rate 43% among 4,900;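 active means thallium signal inhibited by more than 5 SD of the compound-free buffer control wells, on both duplicate plates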
Kir21 sel: tests whether KCNK9 modulators also affect mouse Kir2.1; inhibition, % at 10 µM; hit rate 4% among 4,900; Kir2.1 cells, FluxOR thallium flux fluorescence; shares compounds with KCNK9 block;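 active means thallium signal drop more than 5 SD beyond the mean of the no-compound control wells, seen in both duplicate plates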;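 further: signal is fluorescence rise after thallium addition divided by baseline fluorescence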
KCNK9 uninduced: non-induced cell nonspecific activity of KCNK9 modulators | hit rate 40% among 4,900 | inhibition, % at 10 µM | shares compounds with KCNK9 block | non-induced KCNK9-HEK293, FluxOR thallium flux;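 active means thallium signal drop beyond 5 SD of the untreated control mean, on both duplicate plates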
Each line names hits and unclear results; the compound was inactive in the other large screens (follow-up assays come after a bar, where shown). Most compounds without a hit are left out; they make up all but 3.7% or so of the library.

O=C(CS(=O)(=O)c1ccccc1)Nc1ncc([N+](=O)[O-])s1	none
CCc1ccc(NC(=O)c2ccc(C3SCC(=O)N3CCc3ccccc3)cc2)cc1 (stereo not given)	none | KCNK9 inh conf inactive | Kir21 sel inactive | KCNK9 uninduced inactive
CCCN(CCC)Cc1c(C(=O)N/N=C/c2ccc(C)o2)nnn1-c1nonc1N	none
Cc1ccc(NC(=O)Nn2cnnc2)cc1	none
O=C(CSc1nc2ccccc2c(=O)n1CCCC(=O)N1CCCC1)NCc1ccco1	none
O=C(COC(=O)/C(=C/c1cccs1)c1cccs1)NC(c1ccccc1)c1ccccc1	KCNK9 block -9.1 | KCNK9 inh conf 46% | Kir21 sel inactive | KCNK9 uninduced inactive
O=[N+]([O-])c1cc(/C=N/OCc2c(Cl)cccc2Cl)ccc1N1CCOCC1	none | KCNK9 inh conf inactive | Kir21 sel inactive | KCNK9 uninduced inactive
O=C(Sc1ccc(Cl)cc1)c1cccc(Cn2cc(C(F)(F)F)ccc2=O)c1	KCNK9 block -13.6 | KCNK9 inh conf 34.5% | Kir21 sel inactive | KCNK9 uninduced 34.5%
COc1ccc(CN2CCCC(C(=O)c3ccc(Cl)cc3)C2)cc1Cn1cccn1 (stereo not given)	none | KCNK9 inh conf inactive | Kir21 sel inactive | KCNK9 uninduced inactive
Nc1c(Cl)cc(C2=NCCn3nc4cc(C(F)(F)F)ccc4c32)cc1Cl	KCNK9 block -13, KCNQ1 act 8 | KCNK9 inh conf 58% | Kir21 sel inactive | KCNK9 uninduced inactive
Cc1ccc(C(C)NC(=O)/C(C#N)=C\c2c(C)[nH]c3ccccc23)cc1 (stereo not given)	none | KCNK9 inh conf inactive | Kir21 sel inactive | KCNK9 uninduced inactive
CC1CCCCC1NC(=O)c1cccc(S(=O)(=O)N2CCN(Cc3ccccc3)CC2)c1 (stereo not given)	none | KCNK9 inh conf inactive | Kir21 sel inactive | KCNK9 uninduced inactive
O=C(Cc1ccc(Cl)cc1)NC(=S)Nc1ccccc1N1CCOCC1	none (no result: KCNK9 block, KCNQ1 inh, KCNQ1 act, Kir21 inh, hERG rescue)
CC1SCC(NC(=O)c2cccc(Cl)c2)CS1 (stereo not given)	KCNK9 block -10 | KCNK9 inh conf 44% | Kir21 sel inactive | KCNK9 uninduced 26%
O=C(c1ccccc1)c1ccccc1NC(=O)C1CCCN1Cc1ccccc1 (stereo not given)	KCNK9 block -9.5 | KCNK9 inh conf 58% | Kir21 sel inactive | KCNK9 uninduced 38%
Cc1cc(NC(=O)CN2C(=O)C3CC=CCC3C2=O)no1 (stereo not given)	none
Nc1cc2c(cc1[N+](=O)[O-])OCCO2	none
CCOC(=O)Cc1csc(NC(=S)NC(=O)c2ccc([N+](=O)[O-])cc2)n1	none
CC1CCN(c2ccccc2NC(=O)c2cc([N+](=O)[O-])ccc2N2CCOCC2)CC1	KCNK9 block -9.8, KCNQ1 inh 8 | KCNK9 inh conf 30% | Kir21 sel inactive | KCNK9 uninduced 30%
COc1cc2c(cc1OC)C(c1ccccc1O)N(C1CC(=O)N(c3ccccc3)C1=O)CC2 (stereo not given)	none (no result: KCNK9 block, KCNQ1 inh, KCNQ1 act, Kir21 inh, hERG rescue)
CC1CN(C(=O)C(C)Sc2nc3ccccc3s2)CC(C)O1 (stereo not given)	none
O=[N+]([O-])c1ccccc1SN(Cc1ccccc1)c1ccccn1	KCNK9 block -8.6 | KCNK9 inh conf 40% | Kir21 sel inactive | KCNK9 uninduced 44%
CCC(C(=O)N1CCN(c2cccc(Cl)c2)CC1)c1ccccc1 (stereo not given)	KCNK9 block -11, KCNK3 inh -11 | KCNK9 inh conf 50% | Kir21 sel inactive | KCNK9 uninduced 32%
COc1ccccc1C1CCN(Cc2cccc3ccccc23)CC1	none | KCNK9 inh conf inactive | Kir21 sel inactive | KCNK9 uninduced 27%
CCOc1ccccc1NC(=O)C(NCCN(C)C)c1ccccc1 (stereo not given)	none
CC(Sc1ccc(Cl)cc1)C(=O)Nc1ccc2c(c1)OCO2 (stereo not given)	none
Cc1ccc(SCCN2CCC(C(C)(C)C)CCC2=O)cc1 (stereo not given)	none | KCNK9 inh conf inactive | Kir21 sel inactive | KCNK9 uninduced inactive
Cc1cc(C(=O)N2CCCC(C(=O)c3ccc4ccccc4c3)C2)n(C)n1 (stereo not given)	none | KCNK9 inh conf inactive | Kir21 sel inactive | KCNK9 uninduced inactive
O=c1c2ccccc2c(-c2ccccc2)nn1Cc1c(Cl)cccc1Cl	KCNK9 block -10 | KCNK9 inh conf 33% | Kir21 sel inactive | KCNK9 uninduced 36%
O=C(c1cc(COc2cccc(C(F)(F)F)c2)on1)N1CCC(c2ccccc2)CC1	none
CC(C1CC2CCC1C2)n1c(-c2cccs2)n[nH]c1=S (stereo not given)	KCNK9 block -11 | KCNK9 inh conf 54% | Kir21 sel inactive | KCNK9 uninduced inactive
COc1ccc(C(C(=O)NC2CCCC2)N(Cc2ccco2)C(=O)c2snc(C(N)=O)c2N)cc1OC (stereo not given)	none
COc1ccc(C(=O)N2CCCC(Nc3ccc(C(C)C)cc3)C2)c(OC)n1 (stereo not given)	none | KCNK9 inh conf inactive | Kir21 sel inactive | KCNK9 uninduced inactive
Fc1ccc2c(c1)C1C=CCC1C(c1cc3c(cc1Br)OCO3)N2 (stereo not given)	KCNK9 block -13.3 | KCNK9 inh conf 49.0% | Kir21 sel inactive | KCNK9 uninduced 48.0%
Cc1ccc(OCC(=O)NCCCNC(=O)c2ccncc2)cc1C	none
COc1ccc(NC(=O)CSc2nnc(Cc3cccs3)n2C)cc1	none
COC(=O)c1ccccc1S(=O)(=O)N1CCC(C(=O)N(C)CCOc2ccccc2)CC1	none
O=S(=O)(Nc1ccon1)c1ccc(Br)cc1	none
Cc1cc(Cn2ccnc2)c(C)cc1Cn1ccnc1	none
Cc1nc(C)c(C(=O)N2CCCC(C(=O)c3ccc4ccccc4c3)C2)s1 (stereo not given)	none
O=S(=O)(Cc1ccccc1)N(O)c1ccccc1	none
C=CCOC(=O)C1=C(C)NC(SCC(N)=O)=C(C#N)C1c1ccc(C)cc1 (stereo not given)	none
COc1ccc(OC)c(S(=O)(=O)NCC(c2cccs2)N2CCc3ccccc3C2)c1 (stereo not given)	KCNK9 block -9.1 | KCNK9 inh conf inactive | Kir21 sel inactive | KCNK9 uninduced inactive
O=C(COC(=O)c1cc(Cl)ccc1O)NCC1CCCO1 (stereo not given)	none
